Results taken from ChEMBL document CHEMBL4411269, “Required Immunoproteasome Subunit Inhibition Profile for Anti-Inflammatory Efficacy and Clinical Candidate KZR-616 ((2 S,3 R)- N-(( S)-3-(Cyclopent-1-en-1-yl)-1-(( R)-2-methyloxiran-2-yl)-1-oxopropan-2-yl)-3-hydroxy-3-(4-methoxyphenyl)-2-(( S)-2-(2-morpholinoacetamido)propanamido)propenamide)” (J Med Chem, 2018).
The source made the active and inactive calls. No cut-off for these calls is given here.

Legend:
[1] = system: PBMC; test: Cytotoxicity in human PBMC assessed as reduction in cell viability at 500 nM relative to control; format: cell-based; conditions: 0.5 µM
[2] = Half life in Balb/c mouse at 2 mg/kg, iv; format: ADME, organism-based; conditions: in vivo
Outline: (§1)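 Female BALB/c mice aged 7−8 weeks, given 2 mg/kg iv in 25% PEG300/WFI. Cardiac blood taken at 2, 5, 10, 20, 30, 60 and 120 min postdose into sodium heparin and processed to plasma (n = 3/time point). Proteins precipitated with acetonitrile; drug measured by LC−MS/MS. Noncompartmental analysis of mean concentrations at nominal times and target doses.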

[3] = Clearance in Balb/c mouse at 2 mg/kg, iv; format: ADME, organism-based; conditions: in vivo; outline: as §1
[4] = system: PBMC; test: Antiinflammatory activity in human PBMC assessed as reduction in LPS-stimulated TNF-alpha expression at 500 nM preincubated for 1 hr followed by LPS stimulation measured after 24 hrs by ELISA; format: functional, cell-based
Outline: (§2)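 Cryopreserved healthy-donor PBMC in RPMI 1640 with 5% heat-inactivated FBS, 250 000 cells/well. Compound (0.1% DMSO final) for 1 h at 37 °C, 5% CO2, then 4 washes with medium. Stimulated with 1 μg/mL LPS for 24 h; supernatant TNFα, IL-6 and IL-12/23p40 by electrochemiluminescent immunoassay. Mean level relative to DMSO controls, n = 6.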

[5] = system: PBMC; test: Antiinflammatory activity in human PBMC assessed as reduction in LPS-stimulated IL-6 expression at 500 nM preincubated for 1 hr followed by LPS stimulation measured after 24 hrs by ELISA; format: functional, cell-based; outline: as §2
[6] = system: PBMC; test: Antiinflammatory activity in human PBMC assessed as reduction in LPS-stimulated p40 subunit of […] expression at 500 nM preincubated for 1 hr followed by LPS stimulation measured after 24 hrs by ELISA; format: functional, cell-based; outline: as §2
[7] = system: PBMC; test: Antiinflammatory activity in human PBMC assessed as reduction in anti-CD3/CD28 antibody-stimulated TNF-alpha expression at 500 nM preincubated for 1 hr followed by anti-CD3/CD28 antibody stimulation measured after 24 hrs by ELISA; format: functional, cell-based
Outline: (§3)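 Healthy-donor PBMC, thawed from cryopreservation, 250 000 cells/well in RPMI 1640/5% FBS. Pretreated 1 h at 37 °C with compound alone or combined (0.1% DMSO final), washed 4 times, then stimulated 24 h with anti-CD3 and anti-CD28 antibodies. TNFα and IFNγ in supernatants by electrochemiluminescent ELISA; expressed relative to DMSO-treated controls (n = 6).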

[8] = system: PBMC; test: Antiinflammatory activity in human PBMC assessed as reduction in anti-CD3/CD28 antibody-stimulated IFN-gamma expression at 500 nM preincubated for 1 hr followed by anti-CD3/CD28 antibody stimulation measured after 24 hrs by ELISA; format: functional, cell-based; outline: as §3
[9] = system: Mus musculus; test: In vivo inhibition of LMP7 in Balb/c mouse splenocytes at 5 mg/kg, iv followed by dosing repeat on day 6, 8, 11, 13 and 15 and measured on 1 hr post last dose; format: functional, organism-based
Outline: (§4)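 BALB/c mice dosed iv bolus in 10% sulfobutyl ether−β-cyclodextrin/10 mM sodium citrate pH 3.5; tissues taken 1 h after administration. Splenocytes strained and red cells lysed; kidney frozen, then bead-homogenized. Hypotonic lysate (20 mM Tris pH 8, 5 mM EDTA) at 1 mg/mL (spleen) or 5 mg/mL (kidney) run in the ProCISE active-site ELISA. Background-subtracted, protein-normalized activity relative to vehicle animals; n = 3.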

[10] = system: Mus musculus; test: In vivo inhibition of LMP2 in Balb/c mouse splenocytes at 5 mg/kg, iv followed by dosing repeat on day 6, 8, 11, 13 and 15 and measured on 1 hr post last dose; format: functional, organism-based; outline: as §4
[11] = system: Mus musculus; test: In vivo inhibition of MECL-1 in Balb/c mouse splenocytes at 5 mg/kg, iv followed by dosing repeat on day 6, 8, 11, 13 and 15 and measured on 1 hr post last dose; format: functional, organism-based; outline: as §4
[12] = system: Mus musculus; test: In vivo inhibition of proteosome beta 5 in Balb/c mouse kidney at 5 mg/kg, iv followed by dosing repeat on day 6, 8, 11, 13 and 15 and measured on 1 hr post last dose; format: functional, organism-based; outline: as §4
[13] = system: Mus musculus; test: Antiarthritic activity in type 2 collagen antibody/LPS induced Balb/c mouse assessed as reduction in disease burden at 5 mg/kg, iv followed by dosing repeat on day 6, 8, 11, 13 and 15 and measured until day 18; format: functional, organism-based
Outline: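 CAIA in 7−8 week old female BALB/c mice on breeder chow. Induced with 1.75 mg of a 5-antibody anti-type II collagen cocktail iv on day 0, then 25 μg LPS ip on day 3. Dosed as single iv boluses in 10% (w/v) sulfobutyl ether−β-cyclodextrin/10 mM sodium citrate (pH 3.5); vehicle-treated group included.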

[14] = Toxicity in Balb/c mouse assessed as change in body weight at 5 mg/kg, iv followed by dosing repeat on day 6, 8, 11, 13 and 15 and measured until day 18; format: organism-based; conditions: in vivo
[15] = Toxicity in Balb/c mouse assessed as effect on cage-side observations at 5 mg/kg, iv followed by dosing repeat on day 6, 8, 11, 13 and 15 and measured until day 18; format: organism-based; conditions: in vivo
[16] = target: T1, Proteasome subunit beta type-8 (Homo sapiens) (UniProt P28062); test: Inhibition of LMP7 in human PBMC at 500 nM by ELISA
T1 sequence (whole entry): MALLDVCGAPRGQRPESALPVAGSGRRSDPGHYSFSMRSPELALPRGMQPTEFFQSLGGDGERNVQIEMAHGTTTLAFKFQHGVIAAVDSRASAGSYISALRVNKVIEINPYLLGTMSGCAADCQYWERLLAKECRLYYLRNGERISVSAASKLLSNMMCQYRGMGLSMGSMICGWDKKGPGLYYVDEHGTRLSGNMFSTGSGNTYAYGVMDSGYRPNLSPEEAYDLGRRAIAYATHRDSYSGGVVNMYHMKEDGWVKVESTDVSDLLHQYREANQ
Outline: (§5)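 Cryopreserved healthy-donor human PBMC in RPMI 1640 with 5% heat-inactivated FBS, exposed to compound (0.1% DMSO final) for 1 h at 37 °C, 5% CO2, then washed. Subunit-specific active-site occupancy read by ProCISE: biotinylated active-site probe binding, denaturation, streptavidin capture, subunit-specific antibody and HRP chemiluminescence. Signal normalized to protein and expressed relative to DMSO controls.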

[17] = target: T2, Proteasome subunit beta type-10 (Homo sapiens) (UniProt P40306); test: Inhibition of MECL1 in human PBMC at 500 nM by ELISA; outline: as §5
T2 sequence (whole entry): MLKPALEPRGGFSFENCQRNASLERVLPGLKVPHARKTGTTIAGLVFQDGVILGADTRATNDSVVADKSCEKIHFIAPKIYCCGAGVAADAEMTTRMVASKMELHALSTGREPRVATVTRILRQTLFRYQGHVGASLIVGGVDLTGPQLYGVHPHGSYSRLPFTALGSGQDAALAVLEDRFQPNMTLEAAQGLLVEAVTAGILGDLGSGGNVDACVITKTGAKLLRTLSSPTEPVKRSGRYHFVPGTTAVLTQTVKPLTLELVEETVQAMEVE

[18] = target: T3, Proteasome subunit beta type-9 (Homo sapiens) (UniProt P28065); conditions: 500 nM
T3 sequence (whole entry): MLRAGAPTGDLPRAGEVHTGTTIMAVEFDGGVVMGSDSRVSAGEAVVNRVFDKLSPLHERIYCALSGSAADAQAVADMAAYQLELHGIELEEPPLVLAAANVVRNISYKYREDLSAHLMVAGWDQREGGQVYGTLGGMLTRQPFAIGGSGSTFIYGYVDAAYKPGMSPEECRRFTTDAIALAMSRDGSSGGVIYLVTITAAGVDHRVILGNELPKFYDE

C[C@]1(C(=O)[C@H](Cc2ccccc2)NC(=O)[C@H](CO)NC(=O)c2cccc(=O)[nH]2)CO1
Activity [1]: 30% | half-life [2]: < 7 min | clearance [3]: > 73 mL/min/kg | Activity [4]: inactive | Activity [5]: inactive | Activity [6]: inactive | Activity [7]: inactive | Activity [8]: inactive | inhibition [9]: Active | inhibition [10]: Active | inhibition [11]: Active | inhibition [12]: Active | Activity [13]: inactive | Activity [14]: Non-Toxic | Activity [15]: Non-Toxic | inhibition [16]: Active | inhibition [17]: Active | inhibition [18]: Active
